Experiment [1] addresses Transcription factor p65 (Homo sapiens) (UniProt Q04206). Kind of experiment: Inhibition of TNF-alpha-stimulated human NF-kappaB p65 RelA subunit nuclear translocation in HUVEC. A digest of the protocol:
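HUVEC (fewer than 8 passages) were seeded at 3,000 cells/well. Compounds were added in 8-point series, either from 10 µM final in media with 0.33% DMSO diluted 1:3, or from 8 µM diluted 1:2. After 3.5 h with compound, cells were stimulated with […] for 30 min. Cells were then fixed, permeabilized, stained with Hoechst and with anti-p65 plus an Alexa 647 secondary, and imaged automatically. IC50 is from curve fitting of one experiment run in triplicate, with BAY 11-7082 as the positive control.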

In the next experiment the test system is HUVEC. Kind of experiment: Inhibition of TNFalpha stimulated human NF-kappaB-mediated beta lactamase gene expression in HUVEC. The class given is cell-based.
Experiment [2] is described as follows: Cytotoxicity against NF-kappaB overexpressing human OCI-Ly3 cells after 4 hrs. The class given is functional, cell-based. Conditions: OCI-Ly3, 4 h.

Each structure is given as a SMILES string. The source made the active and inactive calls. The calls are words filed in the database; no cut-off is given here.

Transcription factor p65 (Homo sapiens), sequence (Q04206 whole entry): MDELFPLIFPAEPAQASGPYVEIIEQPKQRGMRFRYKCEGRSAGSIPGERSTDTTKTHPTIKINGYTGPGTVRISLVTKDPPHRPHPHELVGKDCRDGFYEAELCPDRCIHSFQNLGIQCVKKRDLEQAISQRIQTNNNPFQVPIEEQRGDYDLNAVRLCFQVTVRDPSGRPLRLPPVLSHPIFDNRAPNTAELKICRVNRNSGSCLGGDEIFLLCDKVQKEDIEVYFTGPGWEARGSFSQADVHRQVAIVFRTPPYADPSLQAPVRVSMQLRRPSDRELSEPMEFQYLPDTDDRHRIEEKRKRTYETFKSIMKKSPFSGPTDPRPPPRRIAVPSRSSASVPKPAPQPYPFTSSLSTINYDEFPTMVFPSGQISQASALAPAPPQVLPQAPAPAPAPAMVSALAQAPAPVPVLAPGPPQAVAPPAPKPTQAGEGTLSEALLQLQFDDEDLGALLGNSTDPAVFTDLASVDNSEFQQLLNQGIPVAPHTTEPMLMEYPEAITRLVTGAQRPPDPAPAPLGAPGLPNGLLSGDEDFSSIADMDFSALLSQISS

As to `COc1cc(NS(=O)(=O)c2ccc(C)cc2[N+](=O)[O-])c2nc(C)ccc2c1`, the result (in experiment [1]; with HUVEC) was inactive. Also, the IC50 (commonly the midpoint of a concentration-inhibition curve) in experiment [2] is greater than 57 µM.

The record behind these values is ChEMBL document CHEMBL1142284, “Identification of N-(quinolin-8-yl)benzenesulfonamides as agents capable of down-regulating NFkappaB activity within two separate high-throughput screens of NFkappaB activation” (Bioorg Med Chem Lett, 2008).
